Each block holds one compound with its values, some of them ahead of it. Calls of active or inactive are those of the source. No cut-off for these calls is given here.
Tests used:
Mus musculus [1] = experiment: Antiarthritic activity in collagen-induced DBA1/J mouse arthritis model assessed as decrease in infiltration of inflammatory cells in right hind ankle joints at 100 mg/kg, po qd measured on day 19 by hematoxylin-eosin staining-based assay; format: functional, organism-based
In short: (§1)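 Male DBA1/J mice, 6 weeks old, immunized s.c. at the tail base with type II collagen (2 mg/mL) in complete Freund's adjuvant (1:1, 0.1 mL), then boosted at day 21 with collagen in incomplete Freund's adjuvant. Clinical scores taken twice weekly for 18 days; serum IL-6 and TNF-α measured after autopsy; right hind ankle assessed by histopathology and by micro-CT for bone surface/volume.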

Mus musculus [2] = experiment: Antiarthritic activity in collagen-induced DBA1/J mouse arthritis model assessed as decrease in right hind ankle joint thickness at 100 mg/kg, po qd measured on day 19 by hematoxylin-eosin staining-based assay; format: functional, organism-based; in short: as §1
Mus musculus [3] = experiment: Antiarthritic activity in collagen-induced DBA1/J mouse arthritis model assessed as decrease in articular surface cartilage thickness in right hind ankle joints at 100 mg/kg, po qd measured on day 19 by hematoxylin-eosin staining-based assay; format: functional, organism-based; in short: as §1
Mus musculus [4] = experiment: Antiarthritic activity in collagen-induced DBA1/J mouse arthritis model assessed as decrease in paw volume at 100 mg/kg, po qd measured on day 1 and 15 by plethysmometer
Mus musculus [5] = experiment: Antiarthritic activity in collagen-induced DBA1/J mouse arthritis model assessed as decrease in serum TNF-alpha levels at 100 mg/kg, po qd measured on day 19 by ELISA; format: functional, organism-based; in short: as §1
Mus musculus [6] = experiment: Antiarthritic activity in collagen-induced DBA1/J mouse arthritis model assessed as decrease in clinical arthritis score at 100 mg/kg, po qd measured twice weekly for 18 days; format: functional, organism-based; in short: as §1
Rattus norvegicus [7] = experiment: Antiarthritic activity in adjuvant-induced SPF LEW/SsNSlc rat arthritis model assessed as decrease in clinical arthritis score at 20 mg/kg, po qd measured on day 14; format: functional, organism-based
In short: (§2)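 Lewis rats were 10 weeks old after 2 weeks acclimation. Immunized s.c. at the tail base with 0.1 mL complete Freund's adjuvant containing 10 mg/mL heat-killed mycobacterium. From day 12 post-immunization (day 1), n=10 per group, oral dosing once daily for 14 days, vehicle corn oil. Clinical score and hind paw measured twice weekly.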

Rattus norvegicus [8] = experiment: Antiarthritic activity in adjuvant-induced SPF LEW/SsNSlc rat arthritis model assessed as paw thickness at 20 mg/kg, po qd measured on day 14; format: functional; in short: as §2
Mus musculus [9] = experiment: Antiarthritic activity in collagen-induced DBA1/J mouse arthritis model assessed as decrease in ratio of bone surface to bone volume of right hind ankle joint at 100 mg/kg, po qd measured on day 19 by micro-CT analysis; format: functional, organism-based; in short: as §1
Mus musculus [10] = experiment: Antiarthritic activity in collagen-induced DBA1/J mouse arthritis model assessed as decrease in serum IL-6 levels at 100 mg/kg, po qd measured on day 19 by ELISA; format: functional, organism-based; in short: as §1
[11] = target: T1, Tyrosine-protein kinase JAK1 (Homo sapiens, UniProt P23458); experiment: Inhibition of human JAK1 at 1 uM using GEEPLYWSFPAKKK as substrate after 40 mins in presence of [gamma-33P-ATP] by scintillation counting method relative to control
[12] = target: Tyrosine-protein kinase JAK2 (Homo sapiens, UniProt O60674); experiment: Inhibition of human JAK2 at 1 uM using KTFCGTPEYLAPEVRREPRILSEEEQEMFRDFDYIADWC as substrate after 40 mins in presence of [gamma-33P-ATP] by scintillation counting method relative to control
Rattus norvegicus [13] = experiment: Antiarthritic activity in adjuvant-induced SPF LEW/SsNSlc rat arthritis model assessed as decrease in clinical arthritis score at 5 to 20 mg/kg, po qd measured on day 14; format: functional, organism-based; in short: as §2
Mus musculus [14] = experiment: Antiarthritic activity in collagen-induced DBA1/J mouse arthritis model assessed as decrease in serum IL-6 levels administered as po qd measured on day 19 by ELISA; format: functional, organism-based; in short: as §1
Mus musculus [15] = experiment: Antiarthritic activity in collagen-induced DBA1/J mouse arthritis model assessed as decrease in infiltration of inflammatory cells in right hind ankle joints administered as po qd measured on day 19 by hematoxylin-eosin staining-based assay; format: functional, organism-based; in short: as §1
Mus musculus [16] = experiment: Antiarthritic activity in collagen-induced DBA1/J mouse arthritis model assessed as decrease in ratio of bone surface to bone volume of right hind ankle joint administered as po qd measured on day 19 by micro-CT analysis; format: functional, organism-based; in short: as §1
Mus musculus [17] = experiment: Antiarthritic activity in collagen-induced DBA1/J mouse arthritis model assessed as decrease in right hind ankle joint thickness administered as po qd measured on day 19 by hematoxylin-eosin staining-based assay; format: functional, organism-based; in short: as §1
[18] = target: Non-receptor tyrosine-protein kinase TYK2 (Homo sapiens) (UniProt P29597); conditions: 10 uM
Mus musculus [19] = experiment: Antiarthritic activity in collagen-induced DBA1/J mouse arthritis model assessed as decrease in clinical arthritis score administered as po qd measured twice weekly for 18 days; format: functional, organism-based; in short: as §1
[20] = target: T2, Tyrosine-protein kinase JAK3 (Homo sapiens) (UniProt P52333); conditions: 10 uM
T2 sequence (whole entry): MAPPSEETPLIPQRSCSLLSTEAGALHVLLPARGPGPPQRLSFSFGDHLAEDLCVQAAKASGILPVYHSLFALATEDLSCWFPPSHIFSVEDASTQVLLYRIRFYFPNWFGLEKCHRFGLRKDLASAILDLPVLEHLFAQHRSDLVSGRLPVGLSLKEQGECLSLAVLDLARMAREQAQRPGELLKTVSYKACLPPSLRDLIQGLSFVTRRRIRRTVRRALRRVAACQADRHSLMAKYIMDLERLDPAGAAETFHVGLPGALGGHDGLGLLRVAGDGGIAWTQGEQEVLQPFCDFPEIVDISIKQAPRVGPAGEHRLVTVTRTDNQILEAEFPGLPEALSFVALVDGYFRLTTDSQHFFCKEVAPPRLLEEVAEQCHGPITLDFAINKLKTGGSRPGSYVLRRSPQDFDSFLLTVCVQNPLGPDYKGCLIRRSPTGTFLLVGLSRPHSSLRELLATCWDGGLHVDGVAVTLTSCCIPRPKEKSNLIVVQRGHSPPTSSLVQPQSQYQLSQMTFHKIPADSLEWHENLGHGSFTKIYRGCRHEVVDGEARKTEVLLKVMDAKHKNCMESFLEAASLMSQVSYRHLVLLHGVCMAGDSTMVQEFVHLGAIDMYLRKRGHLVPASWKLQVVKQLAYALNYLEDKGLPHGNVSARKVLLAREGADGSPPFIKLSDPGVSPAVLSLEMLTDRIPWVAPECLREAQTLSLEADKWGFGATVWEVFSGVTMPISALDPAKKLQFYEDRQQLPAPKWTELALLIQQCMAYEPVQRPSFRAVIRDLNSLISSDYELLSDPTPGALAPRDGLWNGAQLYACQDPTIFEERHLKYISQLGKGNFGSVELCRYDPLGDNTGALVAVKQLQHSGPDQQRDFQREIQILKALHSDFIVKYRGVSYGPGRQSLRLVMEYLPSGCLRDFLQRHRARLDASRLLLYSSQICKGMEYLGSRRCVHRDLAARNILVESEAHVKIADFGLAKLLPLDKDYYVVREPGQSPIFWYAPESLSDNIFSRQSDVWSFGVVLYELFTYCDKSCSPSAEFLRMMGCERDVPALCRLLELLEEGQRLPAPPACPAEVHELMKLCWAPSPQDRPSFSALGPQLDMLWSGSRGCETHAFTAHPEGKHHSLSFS

Mus musculus [21] = experiment: Antiarthritic activity in collagen-induced DBA1/J mouse arthritis model assessed as decrease in articular surface cartilage thickness in right hind ankle joints administered as po qd measured on day 19 by hematoxylin-eosin staining-based assay; format: functional, organism-based; in short: as §1
Homo sapiens = species on record: Homo sapiens; experiment: Selectivity index, ratio of IC50 for human JAK2 to IC50 for human JAK1
In short: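 Kinase activity assays run as a commercial service at Km ATP; IC50 values fitted from concentration-response data; ratio of JAK2 to JAK1 IC50.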

[22] = target: T1, Tyrosine-protein kinase JAK1; conditions: 10 uM
Mus musculus [23] = experiment: Antiarthritic activity in collagen-induced DBA1/J mouse arthritis model assessed as decrease in paw volume administered as po qd measured on day 1 and 15 by plethysmometer

T1 sequence (P23458 whole entry): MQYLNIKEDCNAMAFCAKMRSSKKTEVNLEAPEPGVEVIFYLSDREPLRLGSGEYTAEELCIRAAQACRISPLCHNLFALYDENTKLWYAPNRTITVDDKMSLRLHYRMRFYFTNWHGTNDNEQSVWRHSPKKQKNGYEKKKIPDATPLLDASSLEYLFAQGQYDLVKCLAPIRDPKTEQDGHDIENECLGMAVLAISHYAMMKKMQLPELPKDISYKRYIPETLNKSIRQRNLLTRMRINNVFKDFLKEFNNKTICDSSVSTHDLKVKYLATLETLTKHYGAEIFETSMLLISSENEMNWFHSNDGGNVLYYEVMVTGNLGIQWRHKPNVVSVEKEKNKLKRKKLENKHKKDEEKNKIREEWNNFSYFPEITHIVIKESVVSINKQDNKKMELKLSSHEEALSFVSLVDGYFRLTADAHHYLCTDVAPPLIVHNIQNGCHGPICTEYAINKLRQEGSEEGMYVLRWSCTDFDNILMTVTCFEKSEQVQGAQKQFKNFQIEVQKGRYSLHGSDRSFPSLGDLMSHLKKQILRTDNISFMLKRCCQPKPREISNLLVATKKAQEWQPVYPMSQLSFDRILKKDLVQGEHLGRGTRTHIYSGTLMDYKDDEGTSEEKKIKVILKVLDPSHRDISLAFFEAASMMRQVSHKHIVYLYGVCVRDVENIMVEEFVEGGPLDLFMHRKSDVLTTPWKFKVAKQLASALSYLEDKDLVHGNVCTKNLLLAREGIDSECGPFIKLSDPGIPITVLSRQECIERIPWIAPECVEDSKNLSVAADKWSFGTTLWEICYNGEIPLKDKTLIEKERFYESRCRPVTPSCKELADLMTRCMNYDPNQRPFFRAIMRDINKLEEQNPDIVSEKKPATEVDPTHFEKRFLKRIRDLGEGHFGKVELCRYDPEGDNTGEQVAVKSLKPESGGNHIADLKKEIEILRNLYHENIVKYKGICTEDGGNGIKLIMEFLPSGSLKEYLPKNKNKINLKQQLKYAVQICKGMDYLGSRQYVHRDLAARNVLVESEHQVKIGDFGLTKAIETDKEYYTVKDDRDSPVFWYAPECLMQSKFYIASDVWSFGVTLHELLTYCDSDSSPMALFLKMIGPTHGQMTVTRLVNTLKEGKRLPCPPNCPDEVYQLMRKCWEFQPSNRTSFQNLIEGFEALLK
Sequence of Tyrosine-protein kinase JAK2 (O60674 whole entry): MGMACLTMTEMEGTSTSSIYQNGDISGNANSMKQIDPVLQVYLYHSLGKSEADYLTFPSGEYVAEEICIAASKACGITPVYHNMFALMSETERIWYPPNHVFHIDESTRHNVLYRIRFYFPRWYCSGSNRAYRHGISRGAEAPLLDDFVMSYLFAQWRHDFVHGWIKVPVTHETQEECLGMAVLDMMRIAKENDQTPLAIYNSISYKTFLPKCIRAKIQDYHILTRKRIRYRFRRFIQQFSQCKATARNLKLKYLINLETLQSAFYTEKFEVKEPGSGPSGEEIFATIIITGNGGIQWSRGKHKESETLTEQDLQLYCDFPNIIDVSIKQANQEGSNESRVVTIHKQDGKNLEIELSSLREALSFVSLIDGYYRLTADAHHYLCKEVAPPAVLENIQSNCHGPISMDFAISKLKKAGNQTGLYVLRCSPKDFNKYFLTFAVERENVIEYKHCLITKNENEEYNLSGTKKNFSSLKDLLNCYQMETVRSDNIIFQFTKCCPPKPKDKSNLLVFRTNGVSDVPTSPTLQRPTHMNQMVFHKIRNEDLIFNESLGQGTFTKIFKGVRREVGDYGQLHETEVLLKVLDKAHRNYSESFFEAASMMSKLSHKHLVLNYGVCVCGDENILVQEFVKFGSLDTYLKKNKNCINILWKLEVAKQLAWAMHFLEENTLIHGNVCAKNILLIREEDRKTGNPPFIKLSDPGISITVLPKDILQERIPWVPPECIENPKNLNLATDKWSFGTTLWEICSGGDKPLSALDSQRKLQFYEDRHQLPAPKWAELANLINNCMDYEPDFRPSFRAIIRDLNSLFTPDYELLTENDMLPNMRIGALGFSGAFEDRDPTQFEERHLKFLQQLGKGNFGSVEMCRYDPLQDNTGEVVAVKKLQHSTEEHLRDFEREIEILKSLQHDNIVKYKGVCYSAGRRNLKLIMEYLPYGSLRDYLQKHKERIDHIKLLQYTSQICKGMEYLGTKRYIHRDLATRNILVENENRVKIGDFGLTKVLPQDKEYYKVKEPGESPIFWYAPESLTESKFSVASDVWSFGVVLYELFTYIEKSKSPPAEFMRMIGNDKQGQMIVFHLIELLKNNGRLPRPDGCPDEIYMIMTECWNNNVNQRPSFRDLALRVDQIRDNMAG
Sequence of Non-receptor tyrosine-protein kinase TYK2 (Homo sapiens) (P29597 whole entry): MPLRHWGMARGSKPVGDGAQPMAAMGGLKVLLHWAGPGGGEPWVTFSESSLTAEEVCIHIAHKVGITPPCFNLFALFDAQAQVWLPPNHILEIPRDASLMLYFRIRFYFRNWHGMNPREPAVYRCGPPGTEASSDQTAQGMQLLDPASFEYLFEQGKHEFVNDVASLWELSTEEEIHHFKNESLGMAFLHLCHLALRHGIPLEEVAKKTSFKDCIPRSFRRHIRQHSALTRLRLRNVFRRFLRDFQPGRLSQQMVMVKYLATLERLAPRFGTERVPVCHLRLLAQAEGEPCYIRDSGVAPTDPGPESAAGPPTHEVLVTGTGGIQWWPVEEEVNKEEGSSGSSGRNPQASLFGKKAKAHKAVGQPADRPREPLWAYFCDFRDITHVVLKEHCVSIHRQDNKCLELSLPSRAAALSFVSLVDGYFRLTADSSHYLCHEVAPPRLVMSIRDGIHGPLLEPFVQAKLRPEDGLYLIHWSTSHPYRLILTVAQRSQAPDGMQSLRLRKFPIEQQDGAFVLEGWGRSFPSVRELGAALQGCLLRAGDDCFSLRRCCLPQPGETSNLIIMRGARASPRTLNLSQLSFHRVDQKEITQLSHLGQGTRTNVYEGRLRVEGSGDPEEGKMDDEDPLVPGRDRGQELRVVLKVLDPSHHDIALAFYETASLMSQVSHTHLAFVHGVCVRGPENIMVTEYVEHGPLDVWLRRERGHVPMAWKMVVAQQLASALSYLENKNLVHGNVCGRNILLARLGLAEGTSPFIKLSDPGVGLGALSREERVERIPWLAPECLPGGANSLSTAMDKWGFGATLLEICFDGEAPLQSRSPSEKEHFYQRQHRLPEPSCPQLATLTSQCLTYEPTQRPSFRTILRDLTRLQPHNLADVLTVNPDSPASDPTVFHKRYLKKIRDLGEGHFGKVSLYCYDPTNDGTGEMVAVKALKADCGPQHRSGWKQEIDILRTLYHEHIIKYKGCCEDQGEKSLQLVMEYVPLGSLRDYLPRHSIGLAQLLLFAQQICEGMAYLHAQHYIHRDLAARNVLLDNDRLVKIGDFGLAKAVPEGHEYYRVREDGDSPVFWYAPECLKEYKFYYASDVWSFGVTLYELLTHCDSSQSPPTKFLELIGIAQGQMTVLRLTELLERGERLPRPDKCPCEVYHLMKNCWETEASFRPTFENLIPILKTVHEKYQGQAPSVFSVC

SMILES: O=C(Nc1nc2cccc(-c3ccc(CN4CCS(=O)(=O)CC4)cc3)n2n1)C1CC1 [FILGOTINIB]
- Activity (Mus musculus [1]): Active
- Activity (Mus musculus [2]): Active
- Activity (Mus musculus [3]): Active
- Activity (Mus musculus [4]): Active
- Activity (Mus musculus [5]): Active
- Activity (Mus musculus [6]): Active
- Activity (Rattus norvegicus [7]): Active
- Activity (Rattus norvegicus [8]): 10.32 mm
- Activity (Mus musculus [9]): Active
- Activity (Mus musculus [10]): Active

- inhibition [11]: 6%
- inhibition at 1 µM [12]: 10%
SMILES: N#CCC(=O)NC1CN(c2ncnc3[nH]ccc23)CC12CC2 (centres undefined)

- inhibition [18]: 90%
- inhibition [20]: 90%
- Ratio IC50 (Homo sapiens): 48
- inhibition [22]: 90%
SMILES: CN(c1ncnc2[nH]ccc12)[C@H]1CN(C(=O)CC#N)CC12CC2
- Activity (Rattus norvegicus [13]): Active
- Activity (Mus musculus [14]): Dose-dependent effect
- Activity (Mus musculus [15]): Dose-dependent effect
- Activity (Mus musculus [16]): Dose-dependent effect
- Activity (Mus musculus [17]): Dose-dependent effect
- Activity (Mus musculus [19]): Dose-dependent effect
- Activity (Mus musculus [21]): Dose-dependent effect
- Activity (Mus musculus [23]): Dose-dependent effect

— ChEMBL document CHEMBL4257478, “Design, synthesis and evaluation of (R)-3-(7-(methyl(7H-pyrrolo[2,3-d]pyrimidin-4-yl)amino)-5-azaspiro[2.4]heptan-5-yl)-3-oxopropanenitrile as a JAK1-selective inhibitor” (Medchemcomm, 2018)
